Screening data (PubChem BioAssay)
Rows were chosen to be rich in hits. Some 3.5% of all compounds tested hit in one or more screens of this group.
MrgX1 PAM – human MrgX1 positive allosteric modulation, primary screen; 0.63% of 310,000 active; AID 588675; MrgX1-HEK293, Fluo-4 calcium flux, FDSS; active compounds read high; B-score at 10 µM;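 active means plate-corrected calcium response at least 3 library SD above typical, normal starting fluorescence, not activating the receptor alone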;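 further: compound read alongside a low EC10 to EC30 dose of BAM8-22 agonist; peak minus trough fluorescence over baseline measured at the second addition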
Target sequence (Q96LB2 whole entry, looked up): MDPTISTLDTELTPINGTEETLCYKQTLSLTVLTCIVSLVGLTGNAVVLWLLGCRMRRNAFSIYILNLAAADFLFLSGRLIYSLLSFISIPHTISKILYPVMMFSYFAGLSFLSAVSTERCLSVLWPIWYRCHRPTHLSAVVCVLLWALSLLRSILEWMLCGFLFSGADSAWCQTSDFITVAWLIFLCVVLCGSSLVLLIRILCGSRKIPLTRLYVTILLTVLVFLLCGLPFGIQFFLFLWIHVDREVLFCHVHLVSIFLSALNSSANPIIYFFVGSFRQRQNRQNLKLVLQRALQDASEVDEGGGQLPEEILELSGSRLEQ
MrgX1 antagonist – blocks BAM8-22 activation of human MrgX1 receptor | 1.3% of 310,000 active | Q96LB2 | AID 588676 | B-score at 10 µM | MRGX1-HEK293 calcium flux, Fluo-4, BAM8-22 antagonism; active compounds read low;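 active means calcium-response B-score plate-corrected more than 3 library SD below zero, starting fluorescence within 5 deviations, no agonist response on first addition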;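 further: peak minus trough fluorescence over baseline after final BAM8-22 challenge near maximal dose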
RGS4 pot – RGS4 potentiation or activation | HEK293 M3R/inducible RGS4, carbachol calcium flux Fluo4; active compounds read low | AID 463111 | B-score at 10 µM | 0.92% of 310,000 active;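 active means B-score of the integrated calcium signal more than 4 SD below the library mean, with starting fluorescence not abnormally high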;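 further: negative B-score means reduced calcium response which marks RGS4 activation or potentiation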
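Assay system: Inducible-RGS4 HEK293 cells carrying M3 receptor | Schedule: Compound preincubation 20 min at room temperature before agonist | Signal: Kinetic calcium fluorescence imaging with Fluo4-AM dye, 2 µM | Read-out basis: B score from integrated fluorescence ratio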
RGS4 block – human RGS4 inhibition; AID 463165; B-score at 10 µM; P49798; HEK293 M3R/RGS4 inducible, Fluo-4 calcium flux; active compounds read high; triggered by carbachol at its EC20; 0.45% of 310,000 active;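 active means B-score, a plate-corrected calcium signal, over three deviations above library mean, with baseline fluorescence within five deviations of library mean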;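 further: RGS4 expression induced by doxycycline in cells with stable M3 receptor; B-score is computed from the integrated fluorescence ratio over baseline after carbachol; higher B-score means a larger calcium signal and so more RGS4 inhibition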
Target sequence (P49798 whole entry, looked up): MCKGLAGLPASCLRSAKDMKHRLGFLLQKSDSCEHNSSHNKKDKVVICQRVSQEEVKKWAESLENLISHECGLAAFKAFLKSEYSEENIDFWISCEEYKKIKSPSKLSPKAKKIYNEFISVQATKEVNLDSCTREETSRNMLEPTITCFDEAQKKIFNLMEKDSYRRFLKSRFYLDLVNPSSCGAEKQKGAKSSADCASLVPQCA
MrgX1 agonist – human MrgX1 receptor agonism, primary screen. 0.44% of 310,000 active. AID 588627. MrgX1-HEK293 cells, Fluo-4 calcium fluorescence, agonist mode; active compounds read high. B-score at 10 µM;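 active means calcium response B-score plate-corrected fluorescence ratio at least 3 library SD, with starting fluorescence B-score inside 5 SD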
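Material: MrgX1-expressing HEK293 cells; input: 15,000 cells per well; doses: test compound given as first of three sequential additions; schedule: overnight plating before 1 h dye loading; technique: Fluo-4 NW calcium-flux fluorescence, kinetic read; evaluation: baseline-normalised fluorescence change ratio, B-scored; control set: plate-wise positive and negative controls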
Starred values were filed as active, the others as inactive; i = inactive; . = not tested or not shown.

SMILES | MrgX1 PAM | MrgX1 antagonist | RGS4 pot | RGS4 block | MrgX1 agonist
CCn1c(-c2csc(-c3ccccc3)n2)n[nH]c1=S | i | i | i | i | i
Cc1cc(C)nc(NC(=O)c2ccc(COc3ccccc3Cl)cc2)c1 | i | i | i | i | i
CCNC(=O)C(=O)c1c(-c2ccccc2)[nH]c2ccccc12 | i | i | i | i | i
OC(C#CCCN1CCCCC1)(c1ccccc1)c1ccccc1 | i | i | i | i | i
Cn1cc([N+](=O)[O-])c(C(=O)NNC(=O)c2ccc([N+](=O)[O-])cc2)n1 | i | -5.35* | i | i | i
CCN(CC)CCNC(=O)c1ccc(NC(=O)/C=C/c2ccc3ccccc3n2)cc1 | i | -8.54* | i | i | i
O=C(CN1CCCCCC1)Nc1ccccc1Oc1ccccc1 | i | i | -7.21* | i | i
CN(C)CC/C=C1/c2cc(F)ccc2Sc2ccc(Cl)cc21 | i | i | -10* | i | i
COc1ccc(NC(=O)/C(C#N)=C\c2ccc(N3CCOCC3)o2)cc1 | i | i | -8.57* | i | i
Cn1c(=O)c(C(=O)COC(=O)c2cc(C(F)(F)F)nc3c(C(F)(F)F)cccc23)c(N)n(CC2CC2)c1=O | i | -7.5* | -8.93* | i | i
COc1ccccc1-c1cnn2c(NCc3ccccc3)cc(C)nc12 | i | i | -7.28* | i | i
NC(=Nc1ccccc1)Nc1ccccc1 | i | i | -8.5* | i | 84.1*
COc1cccc(C(=O)Oc2cc(C)[nH]c(=O)c2[N+](=O)[O-])c1OC | i | -4.77* | i | i | i
CC(NCC(=O)Nc1cc(S(=O)(=O)N2CCOCC2)ccc1Cl)c1ccc(Cl)cc1Cl (stereo unspecified) | i | -7.33* | i | i | i
CCN(CC(=O)Nc1ccc(NC(C)=O)cc1)C(=O)c1ccc(=O)[nH]c1 | i | i | i | i | i
Cc1cc(C)cc(OCC(=O)NNC(=S)NC(=O)C2CC2)c1 | i | i | i | i | 32.1*
COc1cc(/C=C2/C(=N)N3C(=NC2=O)SN=C3S(=O)(=O)C(C)C)ccc1OS(=O)(=O)c1ccccc1 | 13.5* | i | i | i | i
Cc1cc(C)c(-c2csc(NC(=O)c3cc([N+](=O)[O-])ccc3N3CCOCC3)n2)c(C)c1 | i | i | -7.89* | i | i
Cc1ccc2occ(/C=N/NC(=O)c3ccc(O)cc3)c(=O)c2c1 | i | i | i | i | i
CCCCOc1ccc(C(=O)NNC(=S)NC(=O)CC)cc1 | i | i | i | i | i
CC(C)(Oc1ccc(Cl)cc1)C(=O)O/N=C(\N)c1ccncc1 | i | i | i | i | i
NS(=O)(=O)c1ccc(CCNC(=O)C(c2ccccc2)c2ccccc2)cc1 | i | i | i | i | i
Cc1ccccc1C(=O)Nc1ccc2c(c1)nc(CCNC(=O)c1ccco1)n2C | i | i | i | i | i
CCOC(=O)N1CCN(Cc2cc(=O)oc3cc4c(cc23)CCC4)CC1 | i | i | i | i | 33*
CCOC(=O)c1nc(S(C)(=O)=O)ncc1Cl | i | i | i | i | 42.8*
SMILES | MrgX1 PAM | MrgX1 antagonist | RGS4 pot | RGS4 block | MrgX1 agonist
O=C(NCc1ccc(F)cc1)C(=O)NCC1CCCN1S(=O)(=O)c1ccccc1 (stereo unspecified) | i | i | i | i | i
CCc1ccc(N2CC(O)(c3cccs3)[N+]3=C2SCCC3)cc1 (stereo unspecified) | i | i | -7.48* | i | i
Cc1nc(N2CCN(c3ccccn3)CC2)c2c(C)c(C(=O)N3CCN(c4ccccc4F)CC3)sc2n1 | i | i | i | i | i
COc1ccc(CN2CCCC(C(=O)c3cccc(C(F)(F)F)c3)C2)cc1O (stereo unspecified) | i | i | -7.61* | i | i
O=C(NNC(=S)NC(=O)c1ccc(Br)cc1)c1cccc([N+](=O)[O-])c1 | i | i | i | i | i
O=C(CSc1nc(=O)n2cc(Cl)ccc2n1)Nc1cccc2ccccc12 | . | . | i | i | .
O=C1OCCN1C(=O)[C@H]1[C@H](c2ccc(F)cc2)C(c2ccc(F)cc2)=NN1c1ccc(Br)cc1 | i | i | -9.23* | i | i
Cc1ccc(Nc2cc(C)c(O)c(C)c2)cc1 | i | i | i | i | i
CSc1ncc(C(=O)Nc2ccc(C(C)=O)cc2)c(-c2ccccc2)n1 | i | i | i | i | i
COc1ccc(CC(=O)Nc2ccccc2-c2ccccc2)cc1OC | i | i | i | i | i
COc1ccc(-c2ccc(NC(=O)c3ccco3)cc2)nn1 | i | i | i | i | i
CC(C)C[C@@H]1NC(=O)[C@H](Cc2ccc(O)cc2)NC(=O)[C@H](CCC(N)=O)NC(=O)c2cc([N+](=O)[O-])cc(I)c2NCC[C@@H](C(N)=O)NC1=O | i | i | i | i | i
CC(=O)Nc1ccc(S(=O)(=O)Nc2cc([N+](=O)[O-])ccc2C)cc1 | i | i | i | i | i
CCN1CCN(S(=O)(=O)c2ccc(Cl)c(C(=O)NC(C)c3ccccc3Cl)c2)CC1 (stereo unspecified) | i | -5.39* | i | i | i
Cc1cc(/C=C2/NC(=O)NC2=O)c(C)n1-c1ccncc1 | 6.75* | i | i | i | i
Cc1[nH]c2ccccc2c1/C=N/Nc1ccc([N+](=O)[O-])cc1 | i | -4.88* | i | i | i
Cc1ccc(CN2CCSCC2)cc1 | i | i | i | i | i
CN(C(=O)c1ccc(OC2CCN(CCc3ccccc3)CC2)cc1)C1CCOCC1 | i | i | i | i | i
COc1ccc(S(=O)(=O)O/N=C2\CCCc3ccccc32)cc1 | i | -4.67* | i | i | i
COC(=O)c1ccccc1S(=O)(=O)N1CCC(NC(=O)C(Cc2cccc(OC)c2OC)NC(C)=O)CC1 (stereo unspecified) | . | . | i | i | .
COc1ccc(OC(C)c2ccc(C#N)c(=O)[nH]2)cc1 (stereo unspecified) | i | i | i | i | i
CC1=CC2=NC(=O)/C(=C\c3cc(C)n(-c4ccccc4F)c3C)C(=N)N2O1 | i | i | i | i | i
CCCCc1c(C)nc2nc(SCc3ccc(Cl)cc3)[nH]n2c1=O | i | i | i | i | i
C=CCSc1nc2c(c(C3CC=CCC3)c1C#N)CCC2 (stereo unspecified) | i | i | i | i | i
